Values after ≈ are worked out from the molar mass of the structure shown.
Columns and labels:
Type in all cases: functional
Pseudomonas aeruginosa [1] = test: Antimicrobial activity against metallo-beta-lactamase-negative Pseudomonas aeruginosa isolate PA479
Pseudomonas aeruginosa [2] = test: Antimicrobial activity against Pseudomonas aeruginosa isolate PA469 expressing VIM-2 beta-lactamase
Pseudomonas aeruginosa [3] = test: Antimicrobial activity against Pseudomonas aeruginosa isolate PA465 expressing VIM-2 beta-lactamase
Pseudomonas aeruginosa [4] = test: Antimicrobial activity against metallo-beta-lactamase-negative Pseudomonas aeruginosa isolate PA460
Pseudomonas aeruginosa [5] = test: Antimicrobial activity against Pseudomonas aeruginosa isolate PA475 expressing VIM-2 beta-lactamase
Pseudomonas aeruginosa [6] = test: Antimicrobial activity against Pseudomonas aeruginosa isolate PA481 expressing VIM-2 beta-lactamase
Pseudomonas aeruginosa [7] = test: Antimicrobial activity against Pseudomonas aeruginosa isolate PA399 expressing VIM-2 beta-lactamase
Pseudomonas aeruginosa [8] = test: Antimicrobial activity against Pseudomonas aeruginosa isolate PA462 expressing VIM-2 beta-lactamase
Pseudomonas aeruginosa [9] = test: Antimicrobial activity against Pseudomonas aeruginosa isolate PA510 expressing VIM-2 beta-lactamase
Pseudomonas aeruginosa [10] = test: Antimicrobial activity against Pseudomonas aeruginosa isolate PA500 expressing VIM-1 beta-lactamase
Pseudomonas aeruginosa [11] = test: Antimicrobial activity against Pseudomonas aeruginosa isolate PA477 expressing VIM-2 beta-lactamase
Pseudomonas aeruginosa [12] = test: Antimicrobial activity against metallo-beta-lactamase-negative Pseudomonas aeruginosa isolate PA509
Pseudomonas aeruginosa [13] = test: Antimicrobial activity against metallo-beta-lactamase-negative Pseudomonas aeruginosa isolate PA494
Pseudomonas aeruginosa [14] = test: Antimicrobial activity against metallo-beta-lactamase-negative Pseudomonas aeruginosa isolate PA507
In short: (§1)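 MBL-negative clinical P. aeruginosa isolates with reduced imipenem susceptibility, collected at the study hospital, some from cystic fibrosis patients. Species identity was confirmed by automated Gram-negative identification card. MIC was read in μg/ml.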

Pseudomonas aeruginosa [15] = test: Antimicrobial activity against metallo-beta-lactamase-negative Pseudomonas aeruginosa isolate PA483
Pseudomonas aeruginosa [16] = test: Antimicrobial activity against metallo-beta-lactamase-negative Pseudomonas aeruginosa isolate PA459; in short: as §1

SMILES | MIC (Pseudomonas aeruginosa [1]) | MIC (Pseudomonas aeruginosa [2]) | MIC (Pseudomonas aeruginosa [3]) | MIC (Pseudomonas aeruginosa [4]) | MIC (Pseudomonas aeruginosa [5]) | MIC (Pseudomonas aeruginosa [6]) | MIC (Pseudomonas aeruginosa [7]) | MIC (Pseudomonas aeruginosa [8]) | MIC (Pseudomonas aeruginosa [9]) | MIC (Pseudomonas aeruginosa [10]) | MIC (Pseudomonas aeruginosa [11]) | MIC (Pseudomonas aeruginosa [12]) | MIC (Pseudomonas aeruginosa [13]) | MIC (Pseudomonas aeruginosa [14]) | MIC (Pseudomonas aeruginosa [15]) | MIC (Pseudomonas aeruginosa [16])
O=C(O)c1cn(C2CC2)c2cc(N3CCNCC3)c(F)cc2c1=O [CIPROFLOXACIN] | ≥ 4 mg/L | ≥ 4 mg/L | ≥ 4 mg/L | ≥ 4 mg/L | ≥ 4 mg/L | ≥ 4 mg/L | ≥ 4 mg/L | ≥ 4 mg/L | ≥ 4 mg/L | ≥ 4 mg/L | ≥ 4 mg/L | ≥ 4 mg/L | ≥ 4 mg/L |  |  | 
NC[C@H]1O[C@H](O[C@H]2[C@H](O)[C@@H](O[C@H]3O[C@H](CO)[C@@H](O)[C@H](N)[C@H]3O)[C@H](N)C[C@@H]2N)[C@H](N)C[C@@H]1O [TOBRAMYCIN] | ≥ 16 mg/L | ≥ 16 mg/L | ≤ 1 mg/L | ≥ 16 mg/L | ≥ 16 mg/L | ≥ 16 mg/L | ≥ 16 mg/L | ≥ 16 mg/L | ≥ 16 mg/L | 8 mg/L (≈ 17.1 µM) | ≥ 16 mg/L | ≥ 16 mg/L | 1 mg/L (≈ 2.14 µM) | 1 mg/L (≈ 2.14 µM) | 1 mg/L (≈ 2.14 µM) | 1 mg/L (≈ 2.14 µM)
NCC[C@H](O)C(=O)N[C@@H]1C[C@H](N)[C@@H](O[C@H]2O[C@H](CN)[C@@H](O)[C@H](O)[C@H]2O)[C@H](O)[C@H]1O[C@H]1O[C@H](CO)[C@@H](O)[C@H](N)[C@H]1O [AMIKACIN] | 8 mg/L (≈ 13.7 µM) | 8 mg/L (≈ 13.7 µM) | 8 mg/L (≈ 13.7 µM) | 4 mg/L (≈ 6.83 µM) | 4 mg/L (≈ 6.83 µM) | 8 mg/L (≈ 13.7 µM) | 8 mg/L (≈ 13.7 µM) | 4 mg/L (≈ 6.83 µM) | 4 mg/L (≈ 6.83 µM) | ≤ 2 mg/L | 8 mg/L (≈ 13.7 µM) | 64 mg/L (≈ 109 µM) | 8 mg/L (≈ 13.7 µM) | 16 mg/L (≈ 27.3 µM) | 2 mg/L (≈ 3.42 µM) | 2 mg/L (≈ 3.42 µM)
